According to ChEMBL document CHEMBL4622886, “Leucinostatins from Ophiocordyceps spp. and Purpureocillium spp. Demonstrate Selective Antiproliferative Effects in Cells Representing the Luminal Androgen Receptor Subtype of Triple Negative Breast Cancer” (2020):
Active and inactive are the calls of the source. The rule behind the calls is not given here. Numbered stars: 1 amine (or outer) side, 2 acyl side, 3 side chain; on linkers, the order of the positions; unused ones are H or OH. Square brackets hold non-standard residues; d marks the D form. Peptide text beside a SMILES is read from it. * marks the point of attachment. X1 = CCC(=O)C[C@@H](O)C[C@@H](C)C[C@H](N[*:1])C(=O)[*:2]; X4 = CCCC[C@@H](O)C[C@@H](C)C[C@H](N[*:1])C(=O)[*:2]; X2 = CCC(=O)/C=C/C[C@@H](C)C[C@H](N[*:1])C(=O)[*:2]; X3 = CCC(=O)CCC[C@@H](C)C[C@H](N[*:1])C(=O)[*:2]; Hexenoyl(2E,4S-Me) = CC[C@H](C)/C=C/C(=O)*; Leu(3R-OH) = CC(C)[C@@H](O)[C@H](N)C(=O)O; NH((S)CH(Me)CH2NMe2) = C[C@@H](CN(C)C)N*; Pro(4S-Me) = C[C@@H]1CN[C@H](C(=O)O)C1; NH((S)CH(CH3)CH2NHMe) = CNC[C@H](C)N*; Aib = CC(C)(N)C(=O)O; βAla = NCCC(=O)O

How the values were obtained:
SUM185PE [1] = assay: Antiproliferative activity against human SUM185PE cells incubated for 48 hrs by sulforhodamine B assay; type: functional
Summary of the method: (§1)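 IMEM with 5% FBS and 0.3% gentamicin; cells used within 4 months of thaw. After seeding at set densities and adhering, cells got compound or DMSO vehicle for 48 h, then were fixed and SRB-stained, with A560 read. GI50 (50% proliferation inhibition vs vehicle) came from non-linear regression of concentration-response curves; three independent experiments, each in triplicate.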

MDA-MB-453 [2] = assay: Antiproliferative activity against human MDA-MB-453 cells incubated for 48 hrs by sulforhodamine B assay; type: functional; conditions: MDA-MB-453, 48 h; summary of the method: as §1
SUM185PE [3] = assay: Antiproliferative activity against human SUM185PE cells at 1 to 100 nM incubated for 48 hrs by sulforhodamine B assay; type: functional, cell-based; summary of the method: as §1
MDA-MB-453 [4] = assay: Antiproliferative activity against human MDA-MB-453 cells at > 1 uM incubated for 48 hrs by sulforhodamine B assay; type: functional, cell-based; summary of the method: as §1
HCC1806 [5] = assay: Antiproliferative activity against human HCC1806 cells at >1 uM incubated for 48 hrs by sulforhodamine B assay; type: functional, cell-based
Summary of the method: (§2)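 Cells (RPMI-1640 with 5% FBS, 0.5% gentamicin; used within 4 months of thaw) were seeded at set densities, allowed to adhere, then treated 48 h with compound or DMSO vehicle. Cells were fixed and SRB-stained, with absorbance read at 560 nm. GI50 vs vehicle was taken by non-linear regression; three independent experiments, each in triplicate.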

HCC1937 [6] = assay: Antiproliferative activity against human HCC1937 cells at >1 uM incubated for 48 hrs by sulforhodamine B assay; type: functional, cell-based; summary of the method: as §2
HCC1937 [7] = assay: Antiproliferative activity against human HCC1937 cells up to 100 nM incubated for 48 hrs by sulforhodamine B assay; type: functional, cell-based; summary of the method: as §2
MDA-MB-231 [8] = assay: Antiproliferative activity against human MDA-MB-231 cells up to 100 nM incubated for 48 hrs by sulforhodamine B assay; type: functional, cell-based; summary of the method: as §1
MDA-MB-231 [9] = assay: Antiproliferative activity against human MDA-MB-231 cells incubated for 48 hrs by sulforhodamine B assay; type: functional; conditions: MDA-MB-231, 48 h; summary of the method: as §1
MDA-MB-231 [10] = assay: Antiproliferative activity against human MDA-MB-231 cells at > 1 uM incubated for 48 hrs by sulforhodamine B assay; type: functional, cell-based; summary of the method: as §1
BT-549 [11] = assay: Antiproliferative activity against human BT549 cells up to 100 nM incubated for 48 hrs by sulforhodamine B assay; type: functional, cell-based; summary of the method: as §2
MDA-MB-453 [12] = assay: Antiproliferative activity against human MDA-MB-453 cells at 1 to 100 nM incubated for 48 hrs by sulforhodamine B assay; type: functional, cell-based; summary of the method: as §1
HCC1806 [13] = assay: Antiproliferative activity against human HCC1806 cells up to 100 nM incubated for 48 hrs by sulforhodamine B assay; type: functional, cell-based; summary of the method: as §2
BT-549 [14] = assay: Antiproliferative activity against human BT549 cells at >1 uM incubated for 48 hrs by sulforhodamine B assay; type: functional, cell-based; summary of the method: as §2
mTORC1 (Homo sapiens) [15] = molecular target: T1, mTORC1 (Homo sapiens) (UniProt P42345+Q8N122+Q9BVC4); conditions: MDA-MB-231, 10 nM
mTORC1 (Homo sapiens) [16] = molecular target: T1, mTORC1 (Homo sapiens); conditions: MDA-MB-453, 10 nM

T1 sequence (Q8N122 whole entry, looked up, other chains not shown): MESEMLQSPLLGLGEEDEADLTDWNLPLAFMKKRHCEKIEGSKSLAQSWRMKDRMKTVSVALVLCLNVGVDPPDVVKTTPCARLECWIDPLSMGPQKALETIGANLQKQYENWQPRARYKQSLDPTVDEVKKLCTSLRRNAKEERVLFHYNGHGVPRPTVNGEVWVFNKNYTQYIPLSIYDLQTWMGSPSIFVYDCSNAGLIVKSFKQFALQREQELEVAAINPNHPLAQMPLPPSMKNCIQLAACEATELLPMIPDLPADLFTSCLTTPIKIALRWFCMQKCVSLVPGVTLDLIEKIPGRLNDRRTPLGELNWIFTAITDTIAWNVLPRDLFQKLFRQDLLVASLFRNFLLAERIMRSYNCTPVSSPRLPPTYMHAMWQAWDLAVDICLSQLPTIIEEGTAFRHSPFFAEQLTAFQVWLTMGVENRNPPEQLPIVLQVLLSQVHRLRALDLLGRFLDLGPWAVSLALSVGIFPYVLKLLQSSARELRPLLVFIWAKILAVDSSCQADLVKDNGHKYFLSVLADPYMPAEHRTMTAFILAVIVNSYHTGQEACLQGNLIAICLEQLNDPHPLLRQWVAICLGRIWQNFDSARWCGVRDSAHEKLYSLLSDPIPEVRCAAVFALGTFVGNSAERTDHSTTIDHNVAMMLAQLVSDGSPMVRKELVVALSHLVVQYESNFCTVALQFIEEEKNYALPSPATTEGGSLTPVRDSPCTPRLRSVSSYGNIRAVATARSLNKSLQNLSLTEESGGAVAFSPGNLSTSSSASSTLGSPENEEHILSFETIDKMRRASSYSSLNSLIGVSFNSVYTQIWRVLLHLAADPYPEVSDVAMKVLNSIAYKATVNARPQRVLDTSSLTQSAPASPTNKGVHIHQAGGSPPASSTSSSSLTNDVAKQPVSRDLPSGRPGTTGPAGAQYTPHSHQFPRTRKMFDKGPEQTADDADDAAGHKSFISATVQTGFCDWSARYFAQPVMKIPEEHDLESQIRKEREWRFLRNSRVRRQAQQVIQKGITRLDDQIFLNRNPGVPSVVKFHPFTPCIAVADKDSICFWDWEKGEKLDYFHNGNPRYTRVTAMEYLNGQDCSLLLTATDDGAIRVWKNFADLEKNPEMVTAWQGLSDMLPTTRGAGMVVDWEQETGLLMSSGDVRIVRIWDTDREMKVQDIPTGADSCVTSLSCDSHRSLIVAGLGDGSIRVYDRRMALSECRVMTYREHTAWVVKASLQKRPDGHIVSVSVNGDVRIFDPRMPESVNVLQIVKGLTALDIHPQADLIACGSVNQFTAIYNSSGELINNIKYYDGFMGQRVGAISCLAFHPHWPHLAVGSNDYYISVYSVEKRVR
T1 sequence (Q9BVC4 whole entry, looked up, other chains not shown): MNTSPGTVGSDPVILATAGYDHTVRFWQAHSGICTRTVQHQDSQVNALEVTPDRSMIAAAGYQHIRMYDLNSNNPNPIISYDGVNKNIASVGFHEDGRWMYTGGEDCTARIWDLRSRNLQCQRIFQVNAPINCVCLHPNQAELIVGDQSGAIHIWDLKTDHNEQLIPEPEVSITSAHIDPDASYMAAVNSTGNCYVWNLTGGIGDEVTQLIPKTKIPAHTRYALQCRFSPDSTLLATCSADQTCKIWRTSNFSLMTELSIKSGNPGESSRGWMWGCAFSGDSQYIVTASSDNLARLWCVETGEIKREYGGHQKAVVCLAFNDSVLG

Row | Compound | GI50 (SUM185PE [1]) [nM] | GI50 (MDA-MB-453 [2]) [nM] | Activity (SUM185PE [3]) | Activity (MDA-MB-453 [4]) | Activity (HCC1806 [5]) | Activity (HCC1937 [6]) | Activity (HCC1937 [7]) | Activity (MDA-MB-231 [8]) | GI50 (MDA-MB-231 [9]) [nM] | Activity (MDA-MB-231 [10]) | Activity (BT-549 [11]) | Activity (MDA-MB-453 [12]) | Activity (HCC1806 [13]) | Activity (BT-549 [14]) | inhibition (mTORC1 (Homo sapiens) [15]) | inhibition (mTORC1 (Homo sapiens) [16])
1 | CC[C@H](C)/C=C/C(=O)N1C[C@@H](C)C[C@H]1C(=O)N[C@@H](CC(C)C)C(=O)N[C@H](C(=O)NC(C)(C)C(=O)N[C@@H](CC(C)C)C(=O)N[C@@H](CC(C)C)C(=O)NC(C)(C)C(=O)NC(C)(C)C(=O)NCCC(=O)N[C@@H](C)CNC)[C@H](O)C(C)C ({Hexenoyl(2E,4S-Me)}-[Pro(4S-Me)]L[Leu(3R-OH)][Aib]LL[Aib][Aib][βAla]-{NH((S)CH(CH3)CH2NHMe)}) | 2 | 2.6 | Active | Active | Active | Active | inactive | inactive | > 100 | Active | inactive | Active | inactive | Active | – | –
2 | CC[C@H](C)/C=C/C(=O)N1C[C@@H](C)C[C@H]1C(=O)N[C@@H](CC(C)C)C(=O)N[C@H](C(=O)NC(C)(C)C(=O)N[C@@H](CC(C)C)C(=O)N[C@@H](CC(C)C)C(=O)NC(C)(C)C(=O)NC(C)(C)C(=O)NCCC(=O)N[C@@H](C)CN(C)C)[C@H](O)C(C)C ({Hexenoyl(2E,4S-Me)}-[Pro(4S-Me)]L[Leu(3R-OH)][Aib]LL[Aib][Aib][βAla]-{NH((S)CH(Me)CH2NMe2)}) | 1.4 | 2.3 | Active | Active | Active | Active | inactive | inactive | > 100 | Active | inactive | Active | inactive | Active | – | –
3 | CCC(=O)C[C@@H](O)C[C@@H](C)C[C@H](NC(=O)[C@@H]1C[C@H](C)CN1C(=O)/C=C/[C@@H](C)CC)C(=O)N[C@H](C(=O)NC(C)(C)C(=O)N[C@@H](CC(C)C)C(=O)N[C@@H](CC(C)C)C(=O)NC(C)(C)C(=O)NC(C)(C)C(=O)NCCC(=O)N[C@@H](C)CN(C)C)[C@H](O)C(C)C ({Hexenoyl(2E,4S-Me)}-[Pro(4S-Me)][X1][Leu(3R-OH)][Aib]LL[Aib][Aib][βAla]-{NH((S)CH(Me)CH2NMe2)}) | – | – | Active | Active | Active | Active | inactive | inactive | – | Active | inactive | Active | inactive | Active | – | –
4 | CCC(=O)/C=C/C[C@@H](C)C[C@H](NC(=O)[C@@H]1C[C@H](C)CN1C(=O)/C=C/[C@@H](C)CC)C(=O)N[C@H](C(=O)NC(C)(C)C(=O)N[C@@H](CC(C)C)C(=O)N[C@@H](CC(C)C)C(=O)NC(C)(C)C(=O)NC(C)(C)C(=O)NCCC(=O)N[C@@H](C)CNC)[C@H](O)C(C)C ({Hexenoyl(2E,4S-Me)}-[Pro(4S-Me)][X2][Leu(3R-OH)][Aib]LL[Aib][Aib][βAla]-{NH((S)CH(CH3)CH2NHMe)}) | 2.2 | 4 | Active | Active | Active | Active | inactive | inactive | > 100 | Active | inactive | Active | inactive | Active | – | –
5 | CCC(=O)/C=C/C[C@@H](C)C[C@H](NC(=O)[C@@H]1C[C@H](C)CN1C(=O)/C=C/[C@@H](C)CC)C(=O)N[C@H](C(=O)NC(C)(C)C(=O)N[C@@H](CC(C)C)C(=O)N[C@@H](CC(C)C)C(=O)NC(C)(C)C(=O)NC(C)(C)C(=O)NCCC(=O)N[C@@H](C)CN(C)C)[C@H](O)C(C)C ({Hexenoyl(2E,4S-Me)}-[Pro(4S-Me)][X2][Leu(3R-OH)][Aib]LL[Aib][Aib][βAla]-{NH((S)CH(Me)CH2NMe2)}) | 4.4 | 7.9 | Active | Active | Active | Active | inactive | inactive | > 100 | Active | inactive | Active | inactive | Active | – | –
6 | CCC(=O)CCC[C@@H](C)C[C@H](NC(=O)[C@@H]1C[C@H](C)CN1C(=O)/C=C/[C@@H](C)CC)C(=O)N[C@H](C(=O)NC(C)(C)C(=O)N[C@@H](CC(C)C)C(=O)N[C@@H](CC(C)C)C(=O)NC(C)(C)C(=O)NC(C)(C)C(=O)NCCC(=O)N[C@@H](C)CNC)[C@H](O)C(C)C ({Hexenoyl(2E,4S-Me)}-[Pro(4S-Me)][X3][Leu(3R-OH)][Aib]LL[Aib][Aib][βAla]-{NH((S)CH(CH3)CH2NHMe)}) | – | – | Active | Active | Active | Active | inactive | inactive | > 100 | Active | inactive | Active | inactive | Active | – | –
7 | CCC(=O)CCC[C@@H](C)C[C@H](NC(=O)[C@@H]1C[C@H](C)CN1C(=O)/C=C/[C@@H](C)CC)C(=O)N[C@H](C(=O)NC(C)(C)C(=O)N[C@@H](CC(C)C)C(=O)N[C@@H](CC(C)C)C(=O)NC(C)(C)C(=O)NC(C)(C)C(=O)NCCC(=O)N[C@@H](C)CN(C)C)[C@H](O)C(C)C ({Hexenoyl(2E,4S-Me)}-[Pro(4S-Me)][X3][Leu(3R-OH)][Aib]LL[Aib][Aib][βAla]-{NH((S)CH(Me)CH2NMe2)}) | – | – | Active | Active | Active | Active | inactive | inactive | > 100 | Active | inactive | Active | inactive | Active | – | –
8 | CCCC[C@@H](O)C[C@@H](C)C[C@H](NC(=O)[C@@H]1C[C@H](C)CN1C(=O)/C=C/[C@@H](C)CC)C(=O)N[C@H](C(=O)NC(C)(C)C(=O)N[C@@H](CC(C)C)C(=O)N[C@@H](CC(C)C)C(=O)NC(C)(C)C(=O)NC(C)(C)C(=O)NCCC(=O)N[C@@H](C)CNC)[C@H](O)C(C)C ({Hexenoyl(2E,4S-Me)}-[Pro(4S-Me)][X4][Leu(3R-OH)][Aib]LL[Aib][Aib][βAla]-{NH((S)CH(CH3)CH2NHMe)}) | – | – | Active | Active | Active | Active | inactive | inactive | > 100 | Active | inactive | Active | inactive | Active | – | –
9 | CCCC[C@@H](O)C[C@@H](C)C[C@H](NC(=O)[C@@H]1C[C@H](C)CN1C(=O)/C=C/[C@@H](C)CC)C(=O)N[C@H](C(=O)NC(C)(C)C(=O)N[C@@H](CC(C)C)C(=O)N[C@@H](CC(C)C)C(=O)NC(C)(C)C(=O)NC(C)(C)C(=O)NCCC(=O)N[C@@H](C)CN(C)C)[C@H](O)C(C)C ({Hexenoyl(2E,4S-Me)}-[Pro(4S-Me)][X4][Leu(3R-OH)][Aib]LL[Aib][Aib][βAla]-{NH((S)CH(Me)CH2NMe2)}) | – | – | Active | Active | Active | Active | inactive | inactive | > 100 | Active | inactive | Active | inactive | Active | – | –
10 | CO[C@H]1C[C@@H]2CC[C@@H](C)[C@@](O)(O2)C(=O)C(=O)N2CCCC[C@H]2C(=O)O[C@H]([C@H](C)C[C@@H]2CC[C@@H](O)[C@H](OC)C2)CC(=O)[C@H](C)/C=C(\C)[C@@H](O)[C@@H](OC)C(=O)[C@H](C)C[C@H](C)/C=C/C=C/C=C/1C [SIROLIMUS] | 0.04 | 0.05 | – | – | – | – | – | – | > 100 | – | – | – | – | – | Active | Active
